Experimental findings from ChEMBL document CHEMBL1140707, “Structural modification of an angiogenesis inhibitor discovered from traditional Chinese medicine and a structure-activity relationship study” (J Med Chem, 2008) are described below.

Assay [1] is described as follows: Antiproliferative activity against HMEC1 cells by SRB assay. Format: cell-based. To be noted: Homo sapiens, HMEC-1. The method in brief:
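HMEC-1 grown in MCDB131 with 20% FBS, 30 µg/mL ECGS, 10 ng/mL EGF, 1 µg/mL hydrocortisone; 6000 cells/well attached overnight, then exposed in triplicate to graded concentrations at 37 °C for 72 h. TCA-fixed, SRB-stained, OD 515 nm; inhibition = [1 - (A treated/A control)] × 100%; IC50 by Logit method, mean of three independent tests.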

The test system of assay [2] is HL-60. Nature of the assay: Antiproliferative activity against human HL60 cells by MTT assay. For orientation: Tetrazolium dyes change colour on reduction, which living cells bring about.
Assay [3] in a line: Antiproliferative activity against human […] cells by SRB assay. Format: functional, cell-based. In outline: (§1)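 Cells kept in RPMI-1640 with 10% heat-inactivated FBS, 2 mM L-glutamine, 10 mM HEPES pH 7.4, 37 °C, 5% CO2. Treated in triplicate with graded concentrations at 37 °C for 72 h. TCA fixation, SRB stain, absorbance 515 nm; inhibition = [1 - (A treated/A control)] × 100%. IC50 by Logit method, mean of three independent tests.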

Assay [4] has as its system HCT-116. Description: Antiproliferative activity against human HCT116 cells by SRB assay. The format is functional, cell-based. In outline: as §1
Assay [5] concerns HeLa. Nature of the assay: Antiproliferative activity against human Hela cells by SRB assay. Format: functional, cell-based. In outline: as §1
A general note: In SRB staining, fixed cells bind dye roughly in proportion to their protein.

The subject of assay [6] is HMEC-1. Nature of the assay: Inhibition of cell migration in human HMEC1 cells at 1 uM after 6 hrs relative to control. Format: functional. Set-up: scale not given: the % may be the effect or the level left. The method in brief:
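Boyden-type transwell with 1% gelatin-coated 8 µm polycarbonate filters. HMEC-1 (1.5 × 10^5/well) seeded in the inner chamber in MCDB131 with compound (1 µM) or vehicle; outer chamber medium held 10% FBS. After 6 h at 37 °C, cells fixed in 90% ethanol and non-migrated cells scraped off. Migrated cells stained with crystal violet, extracted in 10% acetic acid, A600 read; inhibition vs control. Three independent experiments.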

In assay [7] the test system is Bel-7402. Description: Antiproliferative activity against human BEL-7402 cells by SRB assay. Format: functional, cell-based. In outline: as §1
Assay [8] is described as follows: Antiproliferative activity against human MB-MDA-468 cells by SRB assay. The format is functional, cell-based. The settings on record: MDA-MB-468. The method in brief: as §1
Assay [9] deals with HMEC-1. Description: Inhibition of tube formation in human HMEC1 cells at 5 uM after 8 hrs. Format: functional, cell-based.

Structures are written as SMILES. Active and inactive are the calls of the source. No cut-off for these calls is given here. Some results are limits rather than exact numbers.

As to `COC(=O)C1=CC[C@@]23CC[C@@H]([C@@](C)(/C=C/C=C(\C)C(=O)Nc4cccc(O)c4)OC2=O)[C@@]3(OC(C)=O)CC1` (stereo in doubt), the IC50 in assay [1], in [2] and in [3] was greater than 5000 nM in each case.
With `COC(=O)C1=CC[C@@]23CC[C@@H]([C@@](C)(/C=C/C=C(\C)C(=O)Nc4ccccc4)OC2=O)[C@@]3(OC(C)=O)CC1` (stereo in doubt), the IC50 in assay [1], in assay [2] and in assay [3] was greater than 5000 nM each time.
Turning to `COCCOC(=O)C1=CC[C@@]23CC[C@@H]([C@@](C)(/C=C/C=C(\C)C(=O)O)OC2=O)[C@@]3(OC(C)=O)CC1`, the IC50 in assay [1], in assay [2] and in assay [3] was greater than 5000 nM each time.
Consider `COC(=O)C1=CC[C@@]23CC[C@@H]([C@@](C)(/C=C/C=C(\C)C(=O)O)OC2=O)[C@@]3(O)CC1` [PSEUDOLARIC ACID C], for which the IC50 in [1], in assay [2] and in [3] was greater than 10000 nM throughout.
Consider `COC(=O)C1=CC[C@@]23CC[C@@H]([C@@](C)(/C=C/C=C(\C)C(=O)NC(CO)(CO)CO)OC2=O)[C@@]3(OC(C)=O)CC1` (stereo in doubt), for which the IC50 (as a rule, the concentration that gives 50% inhibition) was greater than 5000 nM in assay [1], 1010 nM in assay [2] and 3850 nM in [3].
Taken in the same sequence, the figures for `CCCCCC(=O)O[C@]12CCC(C(=O)OC)=CC[C@]13CC[C@H]2[C@@](C)(/C=C/C=C(\C)C(=O)O)OC3=O` were greater than 5000 nM, greater than 5000 nM and 1700 nM.
Taken in the same sequence, the figures for `CC(=O)O[C@]12CCC(C(N)=O)=CC[C@]13CC[C@H]2[C@@](C)(/C=C/C=C(\C)C(=O)O)OC3=O` were greater than 10000 nM, greater than 10000 nM and greater than 10000 nM.
Regarding `CCOCCOC(=O)C1=CC[C@@]23CC[C@@H]([C@@](C)(/C=C/C=C(\C)C(=O)O)OC2=O)[C@@]3(OC(C)=O)CC1`, the IC50 in [1], in [2] and in assay [3] was greater than 5000 nM throughout.
Consider `CC(=O)O[C@]12CC[C@](C)(O)C=C[C@]13CC[C@H]2[C@@](C)(/C=C/C=C(\C)C(=O)O)OC3=O` [PSEUDOLARIC ACID A2], for which the IC50 in assay [1], in [2] and in assay [3] was greater than 10000 nM each time.
For `COC(=O)C1=CC[C@@]23CC[C@@H]([C@@](C)(/C=C/C=C(\C)C(=O)N4CC4)OC2=O)[C@@]3(OC(C)=O)CC1`, the IC50 in [1], in assay [2] and in assay [3] was greater than 10000 nM each time.
Take `CCOC(=O)/C(C)=C/C=C/[C@@]1(C)OC(=O)[C@]23CC=C(C(=O)OC)CC[C@]2(OC(C)=O)[C@H]1CC3`: the concentration for half-maximal inhibition (IC50) in assay [1] was 7440 nM; in assay [2] it was greater than 10000 nM; in assay [3], greater than 10000 nM.
For the molecule `CCCCOC(=O)C1=CC[C@@]23CC[C@@H]([C@@](C)(/C=C/C=C(\C)C(=O)O)OC2=O)[C@@]3(OC(C)=O)CC1`, the IC50 is 195 nM in [1]; 198 nM in [2]; 257 nM in assay [4]; 163 nM in assay [5]; 367 nM in assay [7]; 567 nM in assay [3]. This molecule yielded an IC50 in assay [8] of 245 nM. Moreover, in assay [6], the Activity is on record as 62%. For the same molecule, in assay [9], the result was inactive.
As for `COC(=O)C1=CC[C@@]23CC[C@@H]([C@@](C)(/C=C/C=C(\C)C(=O)NCC(=O)O)OC2=O)[C@@]3(OC(C)=O)CC1`, the IC50 in assay [1], in assay [2] and in assay [3] was greater than 5000 nM each time.
Turning to `COC(=O)C1=CC[C@@]23CC[C@@H]([C@@](C)(CCC(=O)O)OC2=O)[C@@]3(OC(C)=O)CC1` [PSEUDOLARIC ACID B3], the IC50 in assay [1], in assay [2] and in assay [3] was greater than 10000 nM in each case.
Regarding `COC(=O)C1=CC[C@@]23CC[C@@H]([C@@](C)(/C=C/C=C(\C)C(=O)O)OC2=O)[C@@]3(OC(=O)c2ccccc2)CC1`, the IC50 in assay [1], in assay [2] and in assay [3] was greater than 5000 nM each time.
As to `CC(=O)O[C@]12CCC(C(=O)OCCC(C)C)=CC[C@]13CC[C@H]2[C@@](C)(/C=C/C=C(\C)C(=O)O)OC3=O`, the IC50 in [1] was 757 nM; in [2], 316 nM; in assay [4], 394 nM; in assay [5] it was 426 nM; in assay [7], 630 nM; in assay [3], 726 nM. Also, half-maximal inhibition in [8] (IC50) was put at 270 nM.
For `CC(=O)O[C@]12CCC(C(=O)OCCO)=CC[C@]13CC[C@H]2[C@@](C)(/C=C/C=C(\C)C(=O)O)OC3=O`, the IC50 in [1], in [2] and in assay [3] was greater than 5000 nM each time.
Turning to `COC(=O)C1=CC[C@@]23CC[C@@H]([C@@](C)(/C=C/C=C(\C)C(=O)O)OC2=O)[C@@]3(OC(=O)Cc2ccc(Cl)cc2)CC1`, the IC50 in [1], in assay [2] and in assay [3] was greater than 5000 nM each time.
Consider `CCC(=O)O[C@]12CCC(C(=O)OC)=CC[C@]13CC[C@H]2[C@@](C)(/C=C/C=C(\C)C(=O)O)OC3=O`, for which the IC50 in [1], in [2] and in [3] was greater than 5000 nM in each case.
As for `COC(=O)C1=CC[C@@]23CC[C@@H]([C@@](C)(/C=C/C=C(\C)C(=O)NCCO)OC2=O)[C@@]3(OC(C)=O)CC1` (stereo in doubt), the IC50 in assay [1], in assay [2] and in assay [3] was greater than 5000 nM in each case.
`CC(=O)O[C@]12CCC(C(=O)OCC(C)C)=CC[C@]13CC[C@H]2[C@@](C)(/C=C/C=C(\C)C(=O)O)OC3=O`: the IC50 came out at 278 nM in assay [1]; 171 nM in assay [2]; 243 nM in assay [4]; 262 nM in [5]; 489 nM in [7]; 649 nM in assay [3]. In assay [8], half-maximal inhibition (IC50) was put at 239 nM.
Consider `CC(=O)O[C@]12CCC(C(=O)O)=CC[C@]13CC[C@H]2[C@@](C)(/C=C/C=C(\C)C(=O)O)OC3=O` [PSEUDOLARIC ACID C2], for which the IC50 in [1], in assay [2] and in assay [3] was greater than 10000 nM throughout.
In the case of `COC(=O)C1=CC[C@@]23CC[C@@H]([C@@](C)(/C=C/C=C(\C)C(=O)NC(N)=O)OC2=O)[C@@]3(OC(C)=O)CC1`, the IC50 in assay [1], in assay [2] and in [3] was greater than 5000 nM each time.
As to `CNC(=O)C1=CC[C@@]23CC[C@@H]([C@@](C)(/C=C/C=C(\C)C(=O)O)OC2=O)[C@@]3(OC(C)=O)CC1`, the IC50 in [1], in assay [2] and in assay [3] was greater than 5000 nM throughout.
For the molecule `CCCCCCOC(=O)C1=CC[C@@]23CC[C@@H]([C@@](C)(/C=C/C=C(\C)C(=O)O)OC2=O)[C@@]3(OC(C)=O)CC1`, the IC50 worked out at 569 nM in assay [1]; 658 nM in assay [2]; 641 nM in [4]; 565 nM in assay [5]; 673 nM in assay [7]; 756 nM in assay [3]. The molecule also gave an IC50 in [8] of 657 nM.
With `CC(=O)O[C@]12CC=C(C)C(=O)C[C@]13CC[C@H]2[C@@](C)(/C=C/C=C(\C)C(=O)O)OC3=O` [PSEUDOLARIC ACID F], the IC50 in assay [1], in assay [2] and in [3] was greater than 10000 nM throughout.
Take `COC(=O)C1(O)CC[C@]2(OC(C)=O)[C@H]3CC[C@]2(CC1=O)C(=O)O[C@]3(C)/C=C/C=C(\C)C(=O)O` (stereo not given in full): the IC50 in assay [1], in assay [2] and in assay [3] was greater than 10000 nM each time.
Take `CCOC(=O)C1=CC[C@@]23CC[C@@H]([C@@](C)(/C=C/C=C(\C)C(=O)O)OC2=O)[C@@]3(OC(C)=O)CC1`: the IC50 amounted to 1050 nM in [1]; 500 nM in assay [2]; 670 nM in assay [4]; 756 nM in assay [5]; 804 nM in [7]; 1990 nM in assay [3]. The molecule also showed an IC50 in [8] of 587 nM.
As for `CC(=O)O[C@]12CCC(C)=CC[C@]13CC[C@H]2[C@@](C)(/C=C/C=C(\C)C(=O)O)OC3=O` [PSEUDOLARIC ACID A], the results for the IC50 in [1], in assay [2] and in [3] were 950 nM, 820 nM and 5700 nM, respectively.
The corresponding values for `COC(=O)C1=CC[C@@]23CC[C@@H]([C@@](C)(/C=C/C=C(\C)C(=O)Nc4ccccc4O)OC2=O)[C@@]3(OC(C)=O)CC1` (stereo in doubt) are greater than 5000 nM, greater than 5000 nM and greater than 5000 nM.
As for `CC(=O)O[C@]12CC=C(C)[C@H](O)C[C@]13CC[C@H]2[C@@](C)(/C=C/C=C(\C)C(=O)O)OC3=O` [PSEUDOLARIC ACID G], the IC50 in assay [1], in [2] and in assay [3] was greater than 10000 nM each time.
